Measured values as given in ChEMBL document CHEMBL1122501, “Potential antiatherosclerotic agents. 2. (Aralkylamino)- and (alkylamino) benzoic acid analogues of cetaben” (1983).

Legend:
[1] = molecular target: T1, Sterol O-acyltransferase 1 (Rattus norvegicus) (UniProt O70536); test: In vitro inhibitory activity against acyl coenzyme A:cholesterol acyltransferase (ACAT); design: concentration or dose not given beside the values; conditions: concentration not given here
T1 sequence (whole entry): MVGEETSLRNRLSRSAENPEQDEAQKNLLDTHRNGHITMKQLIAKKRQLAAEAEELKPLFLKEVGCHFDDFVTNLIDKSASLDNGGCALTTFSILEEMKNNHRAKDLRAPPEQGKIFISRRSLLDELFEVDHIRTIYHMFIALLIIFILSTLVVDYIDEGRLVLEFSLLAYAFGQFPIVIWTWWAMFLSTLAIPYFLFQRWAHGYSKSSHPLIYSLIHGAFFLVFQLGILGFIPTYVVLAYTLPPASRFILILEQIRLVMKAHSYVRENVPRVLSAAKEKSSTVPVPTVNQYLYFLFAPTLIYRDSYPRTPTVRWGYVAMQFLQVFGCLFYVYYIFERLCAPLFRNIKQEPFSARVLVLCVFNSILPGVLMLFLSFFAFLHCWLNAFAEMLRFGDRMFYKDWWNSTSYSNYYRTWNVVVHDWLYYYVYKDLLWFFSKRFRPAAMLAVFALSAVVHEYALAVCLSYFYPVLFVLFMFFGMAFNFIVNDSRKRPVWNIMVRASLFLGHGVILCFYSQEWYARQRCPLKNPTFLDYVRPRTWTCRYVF
Summary of the method: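 ACAT enzyme from rat adrenal homogenate in 0.2 M KH2PO4 buffer pH 7.4, 1000g 15 min 5 °C supernatant (microsomal fraction). Supernatant + BSA (50 mg/mL) + compound at final 5.2 μg/mL + buffer preincubated 10 min 37 °C; [14C]oleoyl-CoA (0.4 μCi) added, 30 min 37 °C. Lipids extracted, TLC; cholesteryl ester zone counted. Mean % inhibition vs no-compound control; Student's t test.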

Rattus norvegicus [2] = test: In vivo Triglyceride lowering activity at dose as 0.03 % of the diet.; assay type: functional
Summary of the method: (§1)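 Male CFE or CD-1 Sprague-Dawley rats, 140-150 g; 8 per control group, 4 per test group. Compound mixed into ground chow (w/w) via MeOH-CHCl3 (1:3) solution, solvent evaporated; controls got solvent-treated chow. Fed ad libitum 5 days, food intake monitored, killed fed and bled. Serum sterols and triglycerides by adapted autoanalyzer methods; mean percent of control, Student's t test.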

Rattus norvegicus [3] = test: In vivo Sterol lowering activity at dose as 0.03 % of the diet.; assay type: functional; summary of the method: as §1
Rattus norvegicus [4] = test: In vivo Sterol lowering activity at dose as 0.10 % of the diet.; assay type: functional; summary of the method: as §1
Rattus norvegicus [5] = test: In vivo triglyceride lowering activity, dosed at 0.01 % of the diet.; assay type: functional; summary of the method: as §1
Rattus norvegicus [6] = test: In vivo triglyceride lowering activity dosed at 0.10 % of the diet; assay type: functional; summary of the method: as §1
Rattus norvegicus [7] = test: In vivo Sterol lowering activity at dose as 0.01 % of the diet.; assay type: functional; summary of the method: as §1
Rattus norvegicus [8] = test: In vivo Triglyceride lowering activity at dose as 0.01 % of the diet; assay type: functional; summary of the method: as §1
Rattus norvegicus [9] = test: In vivo sterol lowering activity dosed at 0.10 % of the diet; assay type: functional; summary of the method: as §1
Rattus norvegicus [10] = test: In vivo triglyceride lowering activity, dosed at 0.10 % of the diet.; assay type: functional; summary of the method: as §1
Rattus norvegicus [11] = test: In vivo triglyceride lowering activity, dosed at 0.03 % of the diet; assay type: functional; summary of the method: as §1

Structure (SMILES)	inhibition [1] [%]	Diet (Rattus norvegicus [2]) [%]	serum sterol level, percent of control (Rattus norvegicus [3]) [%]	serum sterol, percent of control (Rattus norvegicus [4]) [%]	Diet (Rattus norvegicus [5]) [%]	serum triglycerides, percent of control (Rattus norvegicus [6]) [%]	serum sterol, percent of control (Rattus norvegicus [7]) [%]	Diet (Rattus norvegicus [8]) [%]	serum sterol, percent of control (Rattus norvegicus [9]) [%]	Diet (Rattus norvegicus [10]) [%]	serum triglycerides, percent of control (Rattus norvegicus [11]) [%]
CCOC(=O)c1ccc(NCCCc2ccccc2N)cc1	43	97	96	98	83	69	103	–	–	–	–
CCOC(=O)c1ccc(NCCc2ccc(Cl)cc2)cc1	37	90	113	97	–	60	115	70	–	–	–
O=C(O)c1ccc(NCCCc2ccccc2[N+](=O)[O-])cc1	2	103	83	–	84	77	88	–	83	–	–
O=C(O)c1ccc(N(CCCc2ccc(Cl)cc2)CCCc2ccc(Cl)cc2)cc1	33	91	84	98	126	–	98	–	–	85	–
CCOC(=O)c1ccc(NC(=O)CCCCCc2ccc(Cl)cc2)cc1	42	95	101	99	96	–	93	–	–	104	–
CCOC(=O)c1cccc(NCCCc2ccc(Cl)cc2)c1	50	–	93	96	–	59	96	75	–	–	62
O=C(/C=C/c1ccc(Cl)cc1)Nc1ccc(C(=O)O)cc1	41	109	100	120	94	–	100	–	–	116	–
CCOC(=O)c1ccc(NCCCc2ccc(Cl)cc2)cc1C(=O)OCC	54	91	99	96	93	–	95	–	–	80	–
CCOC(=O)c1ccc(NC(=O)CCc2ccc(C)cc2)cc1	25	64	99	88	73	–	97	–	–	69	–

More lines, main results first:

inhibition [1] [%]	Structure (SMILES)	Diet (Rattus norvegicus [2]) [%]	serum sterol level, percent of control (Rattus norvegicus [3]) [%]	serum sterol, percent of control (Rattus norvegicus [4]) [%]	Diet (Rattus norvegicus [5]) [%]	serum triglycerides, percent of control (Rattus norvegicus [6]) [%]	serum sterol, percent of control (Rattus norvegicus [7]) [%]	Diet (Rattus norvegicus [8]) [%]	serum sterol, percent of control (Rattus norvegicus [9]) [%]	Diet (Rattus norvegicus [10]) [%]	serum triglycerides, percent of control (Rattus norvegicus [11]) [%]
6	O=C(O)c1ccc(NCCc2ccc(Cl)cc2)cc1	91	90	105	114	67	106	–	–	–	–
50	CCOC(=O)c1ccc(NCCCCCC(=O)c2ccc(Cl)cc2)cc1	–	92	99	76	–	98	–	–	79	56
9	O=C(O)Cc1ccc(NCCCc2ccc(Cl)cc2)cc1	95	85	82	111	61	83	–	–	–	–
49	Cc1ccc(CCCNc2ccc(C(=O)O)cc2)cc1	–	98	110	–	50	90	63	–	–	54
30	O=C(O)c1ccc(NCCCCCC(O)c2ccc(Cl)cc2)cc1 (stereo not drawn)	90	100	86	85	72	100	–	–	–	–
